Measured values collected from several papers.
Each line is one published result; the experiments were not run side by side.
Target: Serine/threonine-protein kinase 16 (STK16, Homo sapiens, UniProt O75716)

With CC(=O)Nc1c(C(C)=O)c(=O)n(C)c2nc(-c3ccc(Cl)cc3Cl)c(-c3ccc(Cl)cc3)cc12 the remaining binding was 100% (cell-free assay; competition with immobilised ligand; 1 µM).
FC(F)(F)Oc1cccc(-c2cnc3ccc(-c4ccncc4)nn23)c1 has an activity vs control of 120% (enzyme activity; inhibitor; radiometric; 1 µM).
COc1cc(-c2cc(-c3ccc(N4CCNCC4)cc3)cnc2C)cc(OC)c1OC gave an inhibition of 8% (enzyme activity; inhibitor; 1 µM).
For O=C(Nc1cnn(-c2csc(C(=O)NC3COC3)c2)c1)Nc1c(F)cccc1Cl, the remaining activity was 107% (enzyme activity; inhibitor; 5 µM).
CN(C)C(=O)Cn1cc(-c2nc(C3(c4ccc(-c5cnc(N)nc5)cc4)CC3)no2)cn1 gave a remaining binding of 100% (cell-free assay; competition with immobilised ligand; 1 µM).
For C[C@@H]1CCN(C(=O)CC#N)C[C@@H]1N(C)c1ncnc2[nH]ccc12, the remaining signal was 94.7% (cell-free assay; inhibitor; 0.5 µM).
The remaining activity of COc1cc(Nc2cnc(C#N)c(O[C@H](C)CN(C)C)n2)ncc1-c1cnn(C)c1 is reported as 91% (enzyme activity; inhibitor; radiometric; 1 µM).
For O=C(O)c1cc(-c2ccc(C3CCNCC3)cc2)c2ccc(-c3ccc(C(F)(F)F)cc3)cc2c1, the remaining binding was 100% (cell-free assay; competition with immobilised ligand; 1 µM).
The remaining signal of O=C1Nc2ccc(Cl)cc2C1=Cc1cc(Cl)c(O)c(Cl)c1 is reported as 90.2% (cell-free assay; 0.5 µM).
Cn1cnc(Br)c1C1=CN(c2ncnc3[nH]cnc23)CCS1 gave an inhibition of 38.5% (enzyme activity; inhibitor; radiometric; 50 nM).
With CS(=O)(=O)N1CCCC(NC(=O)[C@H](CCC2CCCCC2)NC(=O)c2ccc(CNc3ncnc4c3nnn4-c3ccccc3)cc2)C1 (stereo partly shown) the remaining binding was 100% (cell-free assay; competition with immobilised ligand; 0.1 µM).
With Nc1ncnc2occ(-c3ccc(NC(=O)Nc4cc(C(F)(F)F)ccc4F)cc3)c12 the remaining signal was 84% (cell-free assay; inhibitor; 20 µM).
For Cn1cc(Cl)c2c(Oc3c(F)cc(Nc4cc(Cl)nc(N)n4)cc3F)ccnc21, the remaining binding was 100% (cell-free assay; competition with immobilised ligand; 0.1 µM).
N#CCCc1ccc2c(c1)-c1[nH]c3ccc([N+](=O)[O-])cc3c1CC(=O)N2 has a remaining signal of 87% (cell-free assay; 0.5 µM).
The inhibition of Cn1cncc1C1=CN(c2ncnc3[nH]cnc23)CCS1 is reported as 22% (enzyme activity; inhibitor; radiometric; 50 nM).
CN1CC(Oc2cnc(C#N)cc2-c2ccn3nc(NC(=O)C4CC4)cc3c2)C1 has an inhibition of 10% (enzyme activity; inhibitor; 1 µM).
CN(C(=O)c1ccccc1)c1cc(N(C)c2ccc3c(c2)CCc2ccc(C(=O)NCCN4CCOCC4)cc2C3=O)ccc1F has a remaining binding of 93% (cell-free assay; competition with immobilised ligand; 1 µM).
With Oc1cccc(-c2nc(N3CCOCC3)c3oc4ncccc4c3n2)c1 the remaining signal was 91.7% (cell-free assay; 0.5 µM).
CCCCNc1ncc2c(-c3ccc(F)cc3)nn(C[C@H]3CC[C@H](N)CC3)c2n1 has an inhibition of 56.4% (target engagement in cells; inhibitor; chemoproteomics; 20 mM).
